High-throughput results: PubChem BioAssay, several laboratories
Myeloid diff 2: induction of myeloid progenitor differentiation, primary screen, cell-based, flow cytometry, MLPCN library; ER-HoxA9 myeloid progenitors, lysozyme-GFP differentiation; calls only at 10 µM; actives 1% (n = 360,000);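 active = normalized GFP-positive differentiation at or above the plate's own cutoff, the solvent-only control mean plus 3 SD; inconclusive = no clear call, values can overlap the other calls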;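 also: cells exposed to compound for four days before flow analysis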
MC4R ag barr: MC4R agonists recruiting beta-arrestin, primary screen, cell-based, luminescence, agonist arm of biased-ligand search. AID 540308, 2011. U2OS MC4R beta-arrestin complementation; percent of melanotan II response, DMSO zero. activation, % at 8.9 µM. actives 0.98% (n = 360,000);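 active = activation above a per-plate cutoff, the mean activation of sample wells on that plate plus 3 SD, cut at about 8% in these data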
Target sequence (P32245 whole entry, looked up): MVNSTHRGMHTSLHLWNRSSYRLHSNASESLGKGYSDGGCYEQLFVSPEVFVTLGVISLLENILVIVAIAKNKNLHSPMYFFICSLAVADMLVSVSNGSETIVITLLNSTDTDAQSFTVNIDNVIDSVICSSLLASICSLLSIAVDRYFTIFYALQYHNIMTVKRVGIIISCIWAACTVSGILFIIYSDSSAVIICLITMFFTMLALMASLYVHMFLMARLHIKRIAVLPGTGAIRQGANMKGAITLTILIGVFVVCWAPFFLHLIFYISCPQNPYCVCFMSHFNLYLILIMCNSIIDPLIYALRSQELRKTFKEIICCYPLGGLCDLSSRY
EBI2 block: EBI2 receptor antagonists, beta-arrestin recruitment, primary screen, cell-based, luminescence, 7a,25-OHC stimulation, uHTS; 7a,25-OHC stimulated; inhibition, % at 5 µM; actives 0.81% (n = 360,000); G-protein coupled receptor 183 (Homo sapiens), P32249; in the data active = inhibition above about 38%;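 also: enzyme fragment complementation signal reports receptor beta-arrestin coupling in cells; 0% = agonist plus DMSO wells and 100% = wells without agonist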
MC4R antagonist: MC4R antagonists of cAMP signaling, primary screen, cell-based, TR-FRET, antagonist arm of biased-ligand search; actives 0.48% (n = 360,000); MC4R-expressing cells, MTII-stimulated cAMP, LANCE TR-FRET; inhibition, % at 6.5 µM;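 active = inhibition above its plate's cutoff, the mean of tested wells on that plate plus 3 SD, cut at about 29% in these data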;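 also: 0% = Melanotan II alone and 100% = Melanotan II plus saturating MCL0020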
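System: U2OS-MC4R stable cell line; Technique: Eu-cAMP/anti-cAMP TR-FRET, emission 671 nm; Repeats: single well per compound; Also added: Melanotan II; Dosing: one concentration, 6.5 µM nominal; Schedule: 30-min compound, 1-h challenge, 1-h detection, room temperature.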
Exocytosis inh: LAMP-1 surface exposure blockers, TALL-104 cells – cell-based, flow cytometry, MLPCN library, primary screen; TALL-104 LAMP-1 surface exposure; cells stimulated with thapsigargin and PMA; inhibition, % at 10 µM; actives 0.66% (n = 360,000); AID 651702, 2012;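 active = inhibition above about 55%, limit read from the data; inconclusive = no clear call, values can overlap the other calls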
cAMP nonselect: nonselective cAMP signaling inhibitors, parental cells, counter-screen for MC4R biased antagonist project, cell-based, TR-FRET, U2OS, forskolin, triplicate | shares compounds with MC4R antagonist | inhibition, % at 6.5 µM | actives 26% (n = 1,600) | AID 602193, 2012 | LANCE TR-FRET;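 active = mean inhibition over triplicates above the low-control well mean plus 3 SD, set per campaign, cut at about 13% in these data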;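 also: signal is single emission at 671 nm which falls as cellular cAMP rises; 0% = forskolin-stimulated wells and 100% = buffer without forskolin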
MC4R cAMP antag: MC4R cAMP antagonists, retest, confirmation, cell-based, TR-FRET; actives 27% (n = 1,600); shares compounds with MC4R antagonist; inhibition, % at 6.5 µM; AID 602195, 2012; MC4R-expressing cells, MTII-stimulated cAMP; in the data active = inhibition above about 29%;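 also: 0% = agonist stimulated wells alone and 100% = agonist stimulated wells plus saturating reference antagonist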
The depositor's hits bear a star; i = inactive; ? = inconclusive; nt = no result given. Most compounds without a hit are left out; they make up all but 3.7% or so of the library.

SMILES	Myeloid diff 2	MC4R ag barr	EBI2 block	MC4R antagonist	Exocytosis inh	cAMP nonselect	MC4R cAMP antag
COC(=O)c1ccc(NC(=O)CSCc2ccccc2)cc1	i	0	-11	3	18	nt	nt
CC1(C)CC2CC(C)(CN2S(=O)(=O)c2ccc(F)cc2F)C1 (centres undefined)	i	-3	0	0	7	nt	nt
COc1ccc(N2CCCC2)c(NC(=O)COc2ccccc2)c1	i	1	12	12	-1	nt	nt
CC(C)(C)OC(=O)CNC(=O)c1[nH]cnc1C(=O)NCC(=O)OCc1ccccc1	?	1	-46	42*	-3	3	8
COc1ccc(Nc2nc3cc(-c4sccc4C)sc3c(=O)n2C)cc1OC	?	-2	-7	4	23	nt	nt
Cc1cccc2nc(CSc3nnc(N)s3)cn12	i	0	-1	-1	-2	nt	nt
COc1ccc(N2CC(C(=O)Nc3nnc(SCC(=O)N4CCOCC4)s3)CC2=O)cc1 (centres undefined)	i	-3	-2	0	-21	nt	nt
COC(=O)C1(C(=O)OC)C[C@H](c2ccc(OC)cc2)N(Cc2ccccc2OC)[C@@H]1c1cccs1	i	nt	30	nt	-7	nt	nt
CC(=O)Oc1ccccc1/C=C/c1nc2ccccc2c(=O)o1	i	-1	2	4	0	nt	nt
CCc1c(-c2ccc(OC)cc2)ncn1Cc1cccc(-c2ccccc2)c1	i	nt	-6	nt	29	nt	nt
O=C(NC(=S)N1CCCCC1CO)c1cccs1 (centres undefined)	i	1	-5	-6	-3	nt	nt
Cc1csc(SCC(=O)Nc2cc(S(=O)(=O)N(C)C)ccc2C)n1	i	1	-3	14	5	nt	nt
COc1ccc2c(c1)c(CC(=O)Nc1nnc(C3CC3)s1)c(C)n2C(=O)c1ccc(Cl)cc1	i	0	-39	14	3	nt	nt
NC(=O)C1(N2CCCCC2)CCN(C(=S)Nc2ccc(F)cc2)CC1	i	8.5*	-13	-2	-1	nt	nt
CCc1ccc(NC(=O)c2nc(S(=O)(=O)Cc3ccccc3)ncc2Cl)cc1	?	-7	39	36*	36	12	17
COc1ccccc1CN(C)C(=O)c1ccc(COc2ccccc2)cc1	i	1	22	31*	29	5	-2
CCCCCCCCN1C(=O)[C@H](CC(=O)NCc2ccc(C)o2)C[C@@]2(C(=O)OC)CCCCC=C12	i	nt	1	nt	-2	nt	nt
COc1ccc(OC)c(Cc2nnc(CCC(=O)N3CCCCC3c3nccs3)o2)c1 (centres undefined)	i	1	12	30*	-5	-5	-21
CCOC(=O)CNC(=O)CSc1nc2c(C)cccc2cc1CC	i	2	-6	34*	-1	0	5
COc1ccc(N2CCN(c3n[nH]c(N)n3)CC2)cc1	i	-2	-9	35*	-1	0	10
COc1cccc(-c2cc3nc(C)c(C)c(N4CCN(C(=O)c5ccoc5)CC4)n3n2)c1	i	2	25	23	-1	nt	nt
Cc1ccc(Cn2ccc(O)c(Cc3ccccc3)c2=O)cc1	i	-2	0	3	3	nt	nt
COc1ccc(NC(=O)CSc2ccc(-c3cccnc3)nn2)c(OC)c1	i	0	-6	1	6	nt	nt
CSc1ccccc1NC(=O)CSc1nnc(CNC(=O)c2ccccc2F)n1C	i	1	1	0	-5	nt	nt
O=C(C1=C(O)C(=O)N(c2nccs2)C1c1ccccc1)c1cc2ccccc2o1 (centres undefined)	i	1	-3	49*	-7	19*	31*
SMILES	Myeloid diff 2	MC4R ag barr	EBI2 block	MC4R antagonist	Exocytosis inh	cAMP nonselect	MC4R cAMP antag
O=C(O)c1ccc(NC(=O)c2ccc(COc3ccccc3)o2)cc1	i	3	-1	29*	-2	-1	-14
C[C@H](CO)N1C[C@H](C)[C@@H](CN(C)S(=O)(=O)c2cccc(F)c2)OCc2cnnn2CCCC1=O	i	2	1	16	6	nt	nt
CCC/C=C/c1ccc(CN2C(C)C(=O)N(Cc3cn(CCC4OCCO4)nn3)CCS2(=O)=O)cc1 (centres undefined)	i	1	0	6	2	nt	nt
OC[C@@H]1CN(Cc2cccs2)C[C@H](n2cnc3c(NCc4ccc(F)cc4)ncnc32)O1	i	-1	-2	3	-4	nt	nt
NS(=O)(=O)c1ccc(CNC(=O)c2cc(-c3ccccn3)nc3ccc(Cl)cc23)cc1	i	-2	-1	30*	-1	12	13
CC(C)CNC(=O)COC(=O)c1c2c(nc3ccccc13)/C(=C\c1cccs1)CC2	i	3	-12	29*	-6	3	0
COc1ccc2c(C#CCCO)c(-c3ccc(S(C)(=O)=O)cc3)sc2c1	i	8	-13	36*	-1	-5	5
COc1ccc(-c2csc(NC(=O)c3cccc(N4C(=O)CCC4=O)c3)n2)cc1C	i	0	1	58*	24	18*	33*
CCOC(=O)c1cnc2ccccc2c1Nc1cccc(C(=O)O)c1	i	0	4	39*	12	13*	20
CCOc1ccccc1NC(=O)c1nc(S(=O)(=O)Cc2ccccc2)ncc1Cl	?	-5	46*	33*	47	5	-24
O=C(Nc1ccc(Cl)cn1)C1CCCN(c2ncnc3c2nc2n3CCCCC2)C1 (centres undefined)	i	-1	14	30*	-4	-2	7
CN(C)c1ccc(C(C(=O)NCC2CCCO2)N(Cc2ccccc2)C(=O)c2snc(C(N)=O)c2N)cc1 (centres undefined)	nt	1	-19	8	0	nt	nt
CC(=O)c1cccc(NC(=O)COC(=O)c2ccccc2C)c1	i	2	-11	38*	2	1	2
CCOC(=O)C(=O)Nc1cccc(C(=O)OCC)c1	i	0	3	29*	-2	1	2
COC(=O)COc1ccc(S(=O)(=O)N2CCN(c3ccc(OC)cc3)CC2)cc1	i	-1	-14	30*	-3	18*	46*
N/C(=N\OC(=O)c1ccc(Cl)c([N+](=O)[O-])c1)c1ccccn1	i	-1	23	48*	5	28*	40*
COc1cc(-c2cnc3c(NC=O)cc(-c4ccc(N5CCN(C)CC5)cc4)cn23)cc(OC)c1OC	?	1	16	-10	7	nt	nt
